# Screens from PubChem.
# Only a sample is shown.
# HKDC1 act: increases human hexokinase HKDC1 activity; Q2TB90; recombinant HKDC1, G6PDH/diaphorase resazurin fluorescence; hits give low values; activity change, negative = activation, % at 20 µM; 0.056% of 340,000 active; AID 493187;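 active = activation of 40% or more at 20 µM, a change of -40% or lower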
# Target sequence (Q2TB90 whole entry, looked up): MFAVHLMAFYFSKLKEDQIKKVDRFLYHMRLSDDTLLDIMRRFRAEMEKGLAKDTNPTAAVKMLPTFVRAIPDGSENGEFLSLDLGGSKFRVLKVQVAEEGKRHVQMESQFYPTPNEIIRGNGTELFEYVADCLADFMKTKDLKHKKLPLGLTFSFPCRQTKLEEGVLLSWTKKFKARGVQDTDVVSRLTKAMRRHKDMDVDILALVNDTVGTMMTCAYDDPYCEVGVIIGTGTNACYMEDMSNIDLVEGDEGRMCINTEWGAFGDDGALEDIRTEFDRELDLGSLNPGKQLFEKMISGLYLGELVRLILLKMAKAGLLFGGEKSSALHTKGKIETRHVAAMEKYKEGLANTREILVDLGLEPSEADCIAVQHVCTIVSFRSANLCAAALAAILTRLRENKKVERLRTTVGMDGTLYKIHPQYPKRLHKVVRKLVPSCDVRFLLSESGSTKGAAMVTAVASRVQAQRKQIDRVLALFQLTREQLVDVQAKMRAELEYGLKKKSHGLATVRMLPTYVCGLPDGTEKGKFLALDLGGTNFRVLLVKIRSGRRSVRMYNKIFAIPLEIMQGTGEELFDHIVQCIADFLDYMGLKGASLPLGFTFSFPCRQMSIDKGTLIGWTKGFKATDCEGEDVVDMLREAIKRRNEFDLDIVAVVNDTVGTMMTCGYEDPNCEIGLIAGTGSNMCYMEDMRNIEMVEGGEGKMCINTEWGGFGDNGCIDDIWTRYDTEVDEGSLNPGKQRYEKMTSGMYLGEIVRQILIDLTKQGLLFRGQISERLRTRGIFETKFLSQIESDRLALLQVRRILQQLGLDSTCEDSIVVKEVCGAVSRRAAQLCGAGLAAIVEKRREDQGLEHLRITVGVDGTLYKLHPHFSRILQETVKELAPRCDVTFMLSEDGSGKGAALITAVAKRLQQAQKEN
#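 Signal: coupled resazurin-to-resorufin fluorescence, Ex 525/Em 613 nm. Test system: in-house human HKDC1 enzyme, G6PDH and diaphorase coupling enzymes. Quantity: HKDC1 5 µg/mL. Timing: 90 min reaction at room temperature, dark.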
# * hit, by the source's call.
SMILES,HKDC1 act
CC(=NNC(=O)c1ccncc1)c1ccc(O)cc1O,-40.2*
COc1ccc(-c2nc3c(C(=O)NCCN(C)C)cccc3c3ccccc23)cc1,39.5
C=CCn1c(SCC(=O)Nc2sc3c(c2C#N)CCC(C)C3)nc2cc(C(=O)O)ccc2c1=O (stereo not given),39.0
Cc1nnc(N=c2ssnc2Cl)o1,-88.2*
Cc1cccn2c(=O)c3cc(C(N)=S)c(=N)n(CCCN4CCOCC4)c3nc12,-53.8*
Cc1cc(C)nc(/N=c2/ssnc2Cl)c1,-136.6*
CCCCNC(=O)c1sc(=S)n2c1[nH]c(=O)c1ccccc12,37.8
CN(C)c1ccc2nc3ccc(=[N+](C)C)cc-3sc2c1,35.6
O=C(/C=C/c1cccs1)Nc1scc(-c2ccccc2)c1C(=O)O,81.2
Cc1cc2cc(CCNC(=O)c3ccc(S(=O)(=O)N4CCCC4)cc3)c(=O)[nH]c2cc1C,41.4
COc1ccc(-c2cc(C(=O)NNC(=S)NC(=O)c3c(-c4ccccc4)noc3C)[nH]n2)cc1,-45.7*
O=S(=O)(Nc1ccc(O)c2ccccc12)c1cccs1,51.0
CCCCC(CC)CN=C(N)NC(N)=NCCCCCCN=C(N)NC(N)=NCC(CC)CCCC (stereo not given),41.6
CCOC(=O)/C(=C\c1cccnc1)C(=O)c1cc(C(C)=O)c(Nc2ccccc2)s1,42.5
Cc1cc(C(=O)CCl)c(C)n1CCc1ccc(Cl)cc1,39.1
O=C1C=CC(=O)C(CNc2ccc(C(=O)OCc3ccccc3)cc2)=C1,46.7
O=C(Sc1nnc(-c2ccccc2)o1)N1c2ccccc2Sc2ccccc21,37.2
O=c1oc2c(O)c(O)cc3c(=O)oc4c(O)c(O)cc1c4c23,54.0
COc1ccc([C@@H]2C[C@H](c3ccccc3)Oc3cc(OC)c(OC)c(OC)c32)cc1,36.7
Cc1ccc(SC2=C(N(C)C)C(=O)c3ccccc3C2=O)cc1,57.4
O=C(O)CCCN1C(=O)/C(=C\C(Cl)=C\c2ccccc2)SC1=S,43.6
Cc1ccc(Cl)cc1NC1=C/C(=N\S(=O)(=O)c2cccs2)c2ccccc2C1=O,36.0
O=[N+]([O-])c1ccc(-c2csc(N/N=C/c3cccnc3)n2)cc1,35.6
Cc1cc2nnc(SCC(=O)Nc3cc(S(=O)(=O)N4CCOCC4)ccc3Cl)n2c2ccccc12,47.8
O=C(O)CSc1cc(NS(=O)(=O)c2ccc(Cl)cc2)c2ccccc2c1O,65.4
SMILES,HKDC1 act
O=C(Nc1ccc(N2CCCC2)cc1)c1cccc(-c2cc3ccccc3oc2=O)c1,-40.2*
O=S(=O)(CCSc1nc2ccccc2s1)c1nc2ccccc2s1,39.0
O=C(/C=C/c1ccc(Br)o1)OCc1nc2ccsc2c(=O)[nH]1,58.3
COC1=CC(=O)C(C2CC(=O)c3c(O)cc(O)cc3O2)=CC1=O (stereo not given),59.8
Cc1ccc(NC2c3ncccc3C(=O)N2c2ccccc2C)cc1C (stereo not given),56.4
Cc1ccc(SC2=C(Sc3ccc(C)cc3)C(=O)c3ccccc3C2=O)cc1,66.0
CCCCNC(=O)c1sc(=S)n2c1[nH]c(=O)c1ccc(C(=O)NCCc3ccc(OC)c(OC)c3)cc12,47.9
COc1ccccc1Nc1ccc2c(O)cc(S(=O)(=O)O)cc2c1,38.0
Oc1ccc(/C=N/Nc2ncc(Br)cn2)c(O)c1,39.0
Cc1ccc(N=Nc2ccc(O)c3ncccc23)cc1C,-43.2*
O=C(CCl)N1c2ccccc2Sc2c1ccc1ccccc21,44.2
O=C(O)C(Cc1ccccc1)N1C(=O)/C(=C/C=C/c2ccco2)SC1=S (stereo not given),37.0
Cc1ccccc1NC(=S)N/N=C/c1ccc(O)cc1O,-41.6*
N=C1/C(=C\c2coc3ccccc3c2=O)C(=O)N=C2SC(c3ccncc3)=NN12,44.9
Cc1nc2c(c(=O)c3ccccc3n2C)c(=O)n1-c1ccc(F)cc1,51.4
CC(C)c1nc2oc3c(=O)[nH]cnc3c2c2c1COC(C)(C)C2,35.5
N#CC(C#N)=c1ccc2c(c1)N1C3=C(CCCC3)CC3CCCCC31N=2 (stereo not given),38.8
COc1ccccc1C1=NNC(=Nc2cccc(S(=O)(=O)N(C)C)c2)SC1,-201.8*
O=S(=O)(O)c1cc(O)c2ccc(Nc3ccccc3)cc2c1,49.9
O=C(N/N=C/c1ccccc1OC(=O)c1ccc2c(c1)OCO2)c1ccccc1,-48.1*
Cc1cc(C)n(-c2ccc(NC(=O)C3CCN(Cc4cc(C)c(C)o4)CC3)cc2)n1,41.0
CCCOc1ccc(/C=N/NC(=S)Nc2ccccc2[N+](=O)[O-])c(O)c1,-48.5*
COC1=C(C)C(=O)C2=C(C1=O)C1C3CC4=C(C(=O)C(OC)=C(C)C4=O)C(CNC(=O)C(C)=O)N3C(C#N)C(C2)N1C (stereo not given),60.5
Cc1cc(C)n(CCC(=O)N/N=C/c2ccc(O)cc2O)n1,-42.3*
O=C(/C=C/c1ccc(Cl)cc1)c1ccc([N+](=O)[O-])o1,53.9
Cc1ccccc1NC1=C/C(=N\S(=O)(=O)c2ccc(C(=O)O)cc2)c2ccccc2C1=O,70.2
Cc1cc2cc(CCNC(=O)c3ccc(S(=O)(=O)N4CCOCC4)cc3)c(=O)[nH]c2cc1C,41.4
